Published values of several laboratories.
Compare with care: the assays were run in different laboratories.

Structure (SMILES)	tested on	assay	test system	conditions	endpoint	value
C=CC(=O)NC1CCN(c2ncc3ncnc(Nc4ccc(Oc5ccc6c(c5)ncn6C)c(C)c4)c3n2)CC1	SW900	cell growth or viability			EC50	46.3 nM
O=C1C=C2NCCc3c[nH]c(c32)C1=O	Plasmodium falciparum	parasite growth, SYBR Green	DD2	blood stage	IC50	23700 nM
CNc1ncc2c(/C=C/C(=O)N3CCC(OC)CC3)nn(Cc3ccc(OC)cc3)c2n1	FLO-1	cell growth or viability, resazurin		5 days	EC50	1130 nM
O=C(/C=C/c1cn(Cc2cn(-c3ccnc4cc(Cl)ccc34)nn2)c2ccccc12)c1ccc(Cl)cc1Cl	Plasmodium falciparum	parasite growth, SYBR Green	3D7	5 µM, blood stage	inhibition	4.87%
CNc1ncc2c(/C=C/C(=O)N3CCC(OC)CC3)nn(CC3CCCO3)c2n1 (stereo not drawn)	FLO-1	cell growth or viability, resazurin		5 days	EC50	> 30000 nM
Cn1cc2c3c1C(=O)C(NCCc1ccc(O)cc1)=CC3=[N+](C)CC2	Plasmodium falciparum	parasite growth, SYBR Green	W2	blood stage	IC50	394 nM
Nc1ncnc2c1c(/C=C/C(=O)N1CCC(O)CC1)nn2CC1CCCC1	FLO-1	cell growth or viability, resazurin		5 days	EC50	> 30000 nM
O=C1C(NCCc2ccc(O)cc2)=CC2=NCCc3c[nH]c1c32	Plasmodium falciparum	parasite growth, SYBR Green	DD2	blood stage	IC50	291 nM
O=C(/C=C/c1cn(Cc2cn(-c3ccnc4cc(Cl)ccc34)nn2)c2ccccc12)c1ccc([N+](=O)[O-])cc1	Plasmodium falciparum	parasite growth, SYBR Green	3D7	5 µM, blood stage	inhibition	3.86%
C=C(F)C(=O)N1CCN(c2nc(OC[C@@H]3CCCN3C)nc3c2CCN(c2cccc4cccc(Cl)c24)C3)C[C@@H]1CC#N	KYSE-410	cell growth or viability, ATP luminescence		3D culture	IC50	107 nM
CNc1ncc2c(/C=C/C(=O)N3CCC(O)CC3)nn(CC3CCCC3)c2n1	FLO-1	cell growth or viability, resazurin		5 days	EC50	> 30000 nM
CCN(CC)CCCC(C)Nc1ccnc2cc(Cl)ccc12 (stereo not drawn)	Plasmodium falciparum	parasite growth, SYBR Green	3D7	25 nM, blood stage	inhibition	52.5%
CNc1ncc2c(/C=C/C(=O)N3CCCC(OC)C3)nn(Cc3cccc(C)c3)c2n1 (stereo not drawn)	FLO-1	cell growth or viability, resazurin		5 days	EC50	13800 nM
O=C(/C=C/c1cn(Cc2cn(-c3ccnc4cc(Cl)ccc34)nn2)c2ccccc12)c1ccc(F)cc1	Plasmodium falciparum	parasite growth, SYBR Green	3D7	10 µM, blood stage	inhibition	47.1%
O=C(NO)c1ccc(CNc2nc3cccc(-c4ccc5c(c4)OCO5)n3n2)cc1	COLO 205	cell growth or viability, SRB			GI50	630 nM
